Measured values taken from ChEMBL document CHEMBL2321750, “Structural permutation of potent cytotoxin, polytheonamide B: discovery of cytotoxic Peptide with altered activity” (ACS Med Chem Lett, 2013).
Active and inactive are the calls of the source. No cut-off for these calls is given here.

Columns and labels:
P388 [1] = experiment: Induction of H+/Na+ exchange activity in BCECF-loaded mouse P388 cells assessed as change in intracellular pH at 125 nM measured for 1.5 hrs by spectrofluorometric analysis; assay type: functional, cell-based
Method in brief: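 P388 mouse leukemia cells loaded with BCECF-AM, which intracellular esterases hydrolyse to trapped BCECF. Cells were suspended in pH 7.8 MOPS buffer with 130 mM NaCl to impose a Na+ gradient. Peptides added at 0 s at 125 nM; exposure 1.5 h. Fluorescence was converted to intracellular pH using a nigericin calibration curve.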

[2] = Induction of H+/Na+ exchange activity in pyranine-encapsulated large unilamellar vesicle of egg yolk phosphatidylcholine/cholesterol at 10 uM administered 60 secs measured for 10 mins by spectrofluorometric analysis; assay type: physicochemical; conditions: 125 nM, in the assay text read “at 125 nM” for “at 10 uM”
Method in brief: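 Liposomes of EYPC/cholesterol 2:1 carrying encapsulated pyranine, prepared in HEPES buffer with 200 mM NaCl. pH gradient: 6.5 inside, 7.5 outside. Peptides added at 60 s. H+/Na+ exchange followed as pH-dependent pyranine fluorescence increase, normalized to maximal exchange induced by Triton X-100.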

P388 [3] = experiment: Cytotoxicity against mouse P388 cells assessed as cell viability after 92 hrs by XTT assay; assay type: functional, cell-based; conditions: P388, 92 h

CC[C@H](C)[C@H](NC(=O)[C@@H](CC(=O)NC)NC(=O)CNC(=O)[C@H](NC(=O)[C@@H](NC(=O)[C@@H](CC(=O)NC)NC(=O)[C@@H](NC(=O)[C@@H](CC(=O)NC)NC(=O)CNC(=O)CNC(=O)[C@H](C)NC(=O)[C@H](NC(=O)[C@H](CCC(=O)NC)NC(=O)[C@@H](CC(=O)NC)NC(=O)[C@@H](NC(=O)CNC(=O)[C@H](C)NC(=O)CNC(=O)[C@@H](NC(=O)[C@@H](CC(=O)NC)NC(=O)[C@H](C)NC(=O)[C@H](NC(=O)[C@H](C)N)C(C)(C)C)C(C)(C)O)C(C)(C)C)C(C)(C)O)[C@@H](C)CC)C(C)(C)C)C(C)(C)O)C(=O)N[C@H](CC(=O)NC)C(=O)N[C@H](C(=O)N[C@H](CC(=O)NC)C(=O)N[C@@H](C)C(=O)N[C@H](CC(=O)NC)C(=O)N[C@H](C(=O)N[C@H](CO)C(=O)N[C@H](C(=O)N[C@H](CC(N)=O)C(=O)N[C@@H](Cc1cn(CCNS(=O)(=O)c2cccc3c(N(C)C)cccc23)nn1)C(=O)N[C@H](CC(N)=O)C(=O)N[C@@H](CCC(N)=O)C(=O)N[C@@H](C(=O)N[C@H](C(=O)O)[C@@H](C)O)[C@H](C)O)C(C)C)C(C)C)C(C)C
Activity (P388 [1]): inactive | Activity [2]: Not Active | IC50 (P388 [3]): 3.7 nM

CC[C@H](C)[C@H](NC(=O)[C@@H](CC(=O)NC)NC(=O)CNC(=O)[C@H](NC(=O)[C@@H](NC(=O)[C@@H](CC(=O)NC)NC(=O)[C@@H](NC(=O)[C@@H](CC(=O)NC)NC(=O)CNC(=O)CNC(=O)[C@H](C)NC(=O)[C@H](NC(=O)[C@H](CCC(=O)NC)NC(=O)[C@@H](CC(=O)NC)NC(=O)[C@@H](NC(=O)CNC(=O)[C@H](C)NC(=O)CNC(=O)[C@@H](N)C(C)(C)O)C(C)(C)C)C(C)(C)O)[C@@H](C)CC)C(C)(C)C)C(C)(C)O)C(=O)N[C@H](CC(=O)NC)C(=O)N[C@H](C(=O)N[C@H](CC(=O)NC)C(=O)N[C@@H](C)C(=O)N[C@H](CC(=O)NC)C(=O)N[C@H](C(=O)N[C@H](CO)C(=O)N[C@H](C(=O)N[C@H](CC(N)=O)C(=O)N[C@@H](Cc1cn(CCNS(=O)(=O)c2cccc3c(N(C)C)cccc23)nn1)C(=O)N[C@H](CC(N)=O)C(=O)N[C@@H](CCC(N)=O)C(=O)N[C@@H](C(=O)N[C@H](C(=O)O)[C@@H](C)O)[C@H](C)O)C(C)C)C(C)C)C(C)C
IC50 (P388 [3]): 140 nM

CC[C@H](C)[C@H](NC(=O)[C@@H](CC(=O)NC)NC(=O)CNC(=O)[C@H](NC(=O)[C@@H](NC(=O)[C@@H](CC(=O)NC)NC(=O)[C@@H](NC(=O)[C@@H](CC(=O)NC)NC(=O)CNC(=O)CNC(=O)[C@H](C)NC(=O)[C@H](NC(=O)[C@H](CCC(=O)NC)NC(=O)[C@@H](CC(=O)NC)NC(=O)[C@@H](NC(=O)CNC(=O)[C@H](C)NC(=O)CNC(=O)[C@@H](NC(=O)[C@H](N)CC(=O)NC)C(C)(C)O)C(C)(C)C)C(C)(C)O)[C@@H](C)CC)C(C)(C)C)C(C)(C)O)C(=O)N[C@H](CC(=O)NC)C(=O)N[C@H](C(=O)N[C@H](CC(=O)NC)C(=O)N[C@@H](C)C(=O)N[C@H](CC(=O)NC)C(=O)N[C@H](C(=O)N[C@H](CO)C(=O)N[C@H](C(=O)N[C@H](CC(N)=O)C(=O)N[C@@H](Cc1cn(CCNS(=O)(=O)c2cccc3c(N(C)C)cccc23)nn1)C(=O)N[C@H](CC(N)=O)C(=O)N[C@@H](CCC(N)=O)C(=O)N[C@@H](C(=O)N[C@H](C(=O)O)[C@@H](C)O)[C@H](C)O)C(C)C)C(C)C)C(C)C
IC50 (P388 [3]): > 420 nM
